# In ChEMBL document CHEMBL1123441, “Carrier-linked primaquine in the chemotherapy of malaria” (J Med Chem, 1986):
# Where “and” joins values, the source holds several entries; their conditions need not be identical. Equal entries are not always repeated.
# Assays:
# [1] = system: Mus musculus; assay: Free and protein-conjugated compound is evaluated for curative effect, at the 11 mg/kg; type: functional
# Procedure, shortened: (§1)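 Female A/J mice (~20 g, groups of 6–8) inoculated via tail vein with 10^4 Plasmodium berghei sporozoites. Drug, conjugate or carrier alone in 0.5 mL PBS given intravenously 2–3 h later; doses as mg primaquine base/kg. Giemsa-stained thin blood smears were read up to day 12, and mice without parasitemia by day 12 were scored cured. An untreated control group was run per experiment. CPD50 came from probit-transformed dose–response data, with results pooled from at least two experiments.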
# [2] = Ratio of LD50 (lethal toxicity in mice) to that of CPD50 (therapeutic efficacy); type: organism-based; conditions: mouse, in vivo
# Procedure, shortened: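 Therapeutic index as LD50/CPD50 (mg primaquine base/kg). LD50 came from probit analysis of deaths after intravenous dosing of noninfected mice, groups of eight. CPD50 came from probit analysis of cure (no parasitemia by day 12) in A/J mice given intravenous drug 2–3 h after intravenous inoculation of 10^4 P. berghei sporozoites.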
# [3] = organism: Mus musculus; assay: Compound is evaluated for therapeutic efficacy; type: ADME, organism-based; conditions: in vivo; procedure, shortened: as §1
# [4] = (§2) Compound is evaluated for acute lethal toxicity by intravenous administration; type: organism-based; conditions: mouse, in vivo
# Procedure, shortened: (§3)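 Noninfected mice in groups of eight, given a single intravenous injection of varying doses (mg primaquine base/kg) of free or protein-coupled drug. Highest conjugate dose was limited by solubility.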
# [5] = system: Mus musculus; assay: as §2; type: organism-based; conditions: in vivo; procedure, shortened: as §3
# [6] = system: Mus musculus; assay: Free and protein-conjugated compound is evaluated for curative effect, at the 8 mg/kg; type: functional; procedure, shortened: as §1
# [7] = system: Mus musculus; assay: Free and protein-conjugated compound is evaluated for curative effect, at the 9.5 mg/kg; type: functional; procedure, shortened: as §1
# [8] = system: Mus musculus; assay: Free and protein-conjugated compound is evaluated for curative effect, at the 14.5 mg/kg; type: functional; procedure, shortened: as §1
# [9] = system: Mus musculus; assay: Free and protein-conjugated compound is evaluated for curative effect, at the 7 mg/kg; type: functional; procedure, shortened: as §1
structure (smiles),measurement,setting,value
COc1cc(NC(C)CCCN)c2ncccc2c1 (centres undefined) [PRIMAQUINE],Cure,[1],20%
same,selectivity ratio,[2],1.2
same,CPD50,[3],13 mg/kg and 20 mg/kg
same,LD50,[4],16 mg/kg
same,LD10,[5],13 mg/kg
same,Cure,[6],13%
same,Cure,[7],13%
same,Cure,[8],69%
same,Cure,[9],0%
